Target: human ΔF508–CFTR (Homo sapiens, UniProt P13569, DEL508-508)
Assay: ΔF508–CFTR corrector activity assay
Type: cell-based
Conditions: for Vmax higher than benchmark bithiazole corr4a: difference to corr4a (475 μM/s); for Increase of Vmax compared to benchmark bithiazole corr4a: relative to corr4a; for Corrector activity (in words): ΔF508–CFTR FRT cells
Outline: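 FRT cells stably coexpressing human ΔF508–CFTR and YFP-H148Q/I152L were grown 24 h at 37 °C, then exposed 16–20 h to test compound at various concentrations, with DMSO vehicle and a bithiazole positive control. Cells were PBS-washed and given forskolin (20 μM) plus genistein (50 μM) for 20 min. Fluorescence (ex 500, em 535 nm) was recorded 2 s before and 12 s after adding iodide-for-chloride PBS. Initial rate came from an exponential fit, normalized to initial fluorescence. Vmax came from Hill fitting of concentration–activity data.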

Vmax higher than benchmark bithiazole corr4a | Increase of Vmax compared to benchmark bithiazole corr4a | Corrector activity (in words) | Compound
200 µM/s | 1.5 fold |  | COC(=O)CCC(=O)Nc1nc2c(s1)-c1nc(Nc3cc(Cl)ccc3OC)sc1CCC2 [9e, Methyl 4-((8-((5-chloro-2-methoxyphenyl)amino)-5,6-dihydro-4H-cyclohepta[1,2-d:3,4-d′]bis(thiazole)-2-yl)amino)-4-oxobutanoate]
 |  | modest correctors | COc1ccc(Cl)cc1Nc1nc2c(s1)CCCc1nc(N)sc1-2 [7a, N8-(5-Chloro-2-methoxyphenyl)-5,6-dihydro-4H-cyclohepta[1,2-d:3,4-d′]bis(thiazole)-2,8-diamine]
200 µM/s | 1.5 fold |  | COc1ccc(Cl)cc1Nc1nc2c(s1)CCCCc1nc(NC(=O)C(C)C)sc1-2 [10c, N-(9-((5-Chloro-2-methoxyphenyl)amino)-4,5,6,7-tetrahydrocycloocta [1,2-d:3,4-d′]bis(thiazole)-2-yl)isobutyramide]
 |  | modest correctors | COc1ccc(Cl)cc1Nc1nc2c(s1)CCCCc1nc(N)sc1-2 [8a, N9-(5-Chloro-2-methoxyphenyl)-4,5,6,7-tetrahydrocycloocta[1,2-d:3,4-d′]bis(thiazole)-2,9-diamine]
